Measurements gathered from unrelated publications.
Each line is one published result; the experiments were not run side by side.
Target: Serine/threonine-protein kinase ULK1 (ULK1, Homo sapiens, UniProt O75385)
One construct used (O75385 1-1050): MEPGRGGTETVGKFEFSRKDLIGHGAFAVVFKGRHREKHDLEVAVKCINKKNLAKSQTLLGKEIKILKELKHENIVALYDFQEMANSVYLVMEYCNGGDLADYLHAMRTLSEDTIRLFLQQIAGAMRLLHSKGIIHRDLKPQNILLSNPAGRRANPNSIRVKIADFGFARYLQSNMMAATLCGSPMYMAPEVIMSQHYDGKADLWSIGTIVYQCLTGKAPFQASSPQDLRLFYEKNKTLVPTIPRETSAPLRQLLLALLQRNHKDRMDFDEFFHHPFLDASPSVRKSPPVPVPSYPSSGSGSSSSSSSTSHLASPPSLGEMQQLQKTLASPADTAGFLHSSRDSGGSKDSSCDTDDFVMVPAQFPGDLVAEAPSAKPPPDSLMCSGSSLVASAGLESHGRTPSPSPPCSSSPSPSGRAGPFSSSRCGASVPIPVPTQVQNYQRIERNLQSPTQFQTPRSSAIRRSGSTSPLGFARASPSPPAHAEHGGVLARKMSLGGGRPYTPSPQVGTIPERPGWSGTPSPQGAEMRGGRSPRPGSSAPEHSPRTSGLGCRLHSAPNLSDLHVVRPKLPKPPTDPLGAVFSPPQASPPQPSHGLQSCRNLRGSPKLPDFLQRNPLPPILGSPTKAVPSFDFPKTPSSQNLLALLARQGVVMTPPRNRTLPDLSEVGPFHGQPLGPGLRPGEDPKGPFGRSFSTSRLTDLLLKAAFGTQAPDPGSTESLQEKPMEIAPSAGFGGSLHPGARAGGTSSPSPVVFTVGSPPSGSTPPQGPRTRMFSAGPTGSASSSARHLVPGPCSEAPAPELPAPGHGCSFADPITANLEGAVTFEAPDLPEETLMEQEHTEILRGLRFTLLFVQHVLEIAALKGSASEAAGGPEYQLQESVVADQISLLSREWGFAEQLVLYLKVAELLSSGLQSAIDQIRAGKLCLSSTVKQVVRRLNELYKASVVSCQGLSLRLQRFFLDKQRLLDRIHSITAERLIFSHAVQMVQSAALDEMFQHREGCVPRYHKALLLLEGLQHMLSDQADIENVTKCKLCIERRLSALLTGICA

Structure (SMILES)	assay	setting	remaining binding
N[C@@H]1CCN(c2nccc(-c3cnn4ncccc34)n2)C1	binding	1 µM	100%
CC1=C(C#N)C(c2ccc3c(c2)c(NC(=O)c2ccccc2C)nn3C)C(C#N)=C(C)N1	cell-free assay, competition with immobilised ligand	1 µM	86%
CCN1CCN(Cc2ccc(C(=O)Nc3ccc(C)c(Oc4ccc5c(c4)CC(=O)N5)c3)cc2C(F)(F)F)CC1	binding, competition with immobilised ligand	1 µM	100%
COc1ncc2cc3ccccc3nc2c1C#N	cell-free assay, competition with immobilised ligand	5 µM	93%
COc1ccnn2ncc(-c3ccnc(N(C)C)n3)c12	binding	1 µM	100%
O=C(c1ccc(Nc2nccc(-c3cc4ccccc4s3)n2)cc1)N1CCC(N2CCCC2)CC1	binding, competition with immobilised ligand	1 µM	50%
CS(=O)(=O)N1CCCC(NC(=O)[C@H](CCC2CCCCC2)NC(=O)c2ccc(CNC(=O)c3cnc4ccccn34)cc2)C1 (some centres unmarked)	cell-free assay, competition with immobilised ligand	0.1 µM	83%
CN(C)c1nccc(-c2cnn3ncccc23)n1	binding	1 µM	96%
c1ccc(N2CCN(Cc3nc4ccccc4[nH]3)CC2)nc1	binding, competition with immobilised ligand	1 µM	100%
CNC(=O)[C@@H]1CC[C@@H](n2c(-c3ccc4cnccc4c3)nc3ccc(C(=O)NCc4cccc(C(N)=O)c4)cc32)C1	binding, competition with immobilised ligand	1 µM	100%
CN(C(=O)c1ccccc1)c1cc(N(C)c2ccc3c(c2)CCc2ccc(C(=O)NCCN4CCOCC4)cc2C3=O)ccc1F	cell-free assay, competition with immobilised ligand	1 µM	100%
FC(F)(F)Oc1cccc(-c2cnc3ccc(-c4ccncc4)nn23)c1	binding, competition with immobilised ligand	5 µM	82%
CC1CCCN1c1nccc(-c2cnn3ncccc23)n1 (centres unmarked)	binding	1 µM	97%
Cc1noc([C@H]2C[C@@H](c3ccc(C(F)(F)F)cc3)CN(C(=O)N3CCS(=O)(=O)C3)C2)n1	cell-free assay, competition with immobilised ligand	1 µM	85%
O=C(NCCCN1CCOCC1)c1ccc(Nc2ncc(Cl)c(-c3ccc(Cl)s3)n2)cc1	binding, competition with immobilised ligand	1 µM	3.5%
O=C(Nc1c[nH]nc1C(=O)NC1CCNCC1)c1cc(F)cc(F)c1	binding, competition with immobilised ligand	1 µM	100%
F[C@@H]1CCN(c2nccc(-c3cnn4ncccc34)n2)C1	binding	1 µM	89%
CNCc1ccccc1-c1csc([C@H](C)Nc2nc(C)nc3cc(OC)c(OC)cc23)c1	cell-free assay, competition with immobilised ligand	1 µM	91%
CN(c1nccc(-c2cnn3ncccc23)n1)C1CC1	binding	1 µM	85%
Cc1cnc(Nc2ccc(C(=O)N3CCC(N4CCCC4)CC3)cc2)nc1-c1cc2ccccc2s1	binding, competition with immobilised ligand	1 µM	1.2%
